This note sets out measurements from ChEMBL document CHEMBL4396973, “Design and development of a series of borocycles as selective, covalent kallikrein 5 inhibitors” (Bioorg Med Chem Lett, 2019).

Data set [1] has as its target Kallikrein-5 (Homo sapiens) (UniProt Q9Y337). The data set is described as follows: Covalent reversible inhibition of human recombinant 6His-Q-FLAG-tagged KLK5 expressed in baculovirus infected Sf9 insect cells assessed as dissociation half life. An outline of the steps: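 Jump-dilution experiment used to follow dissociation from KLK5. The apparent off-rate constant (K-off, per min) and dissociation half-life (T1/2) were derived from it.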

The next data set addresses T1, Kallikrein-8 (Homo sapiens, UniProt O60259).
T1 sequence (O60259 whole entry): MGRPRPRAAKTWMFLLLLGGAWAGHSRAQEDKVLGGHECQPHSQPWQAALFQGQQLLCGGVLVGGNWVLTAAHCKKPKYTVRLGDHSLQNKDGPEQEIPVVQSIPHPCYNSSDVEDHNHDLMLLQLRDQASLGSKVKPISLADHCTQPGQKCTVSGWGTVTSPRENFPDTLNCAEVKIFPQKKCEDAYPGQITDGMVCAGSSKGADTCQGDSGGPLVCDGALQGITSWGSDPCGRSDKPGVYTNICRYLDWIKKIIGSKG
The data set is described as follows: Inhibition of recombinant human C-terminal 10-His-tagged KLK8 (Gln29 to Gly260 residues) expressed in mouse NS0 cells using BOC-VPR-AMC as substrate incubated for 40 mins by FLINT assay.

The nature of data set [2]: Light absorbance of the compound in methanol under UV light irradiation at 290 nm. The essentials:
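Compound dissolved in methanol. UV absorbance was examined across the range above 290 nm as a screen for light-mediated skin toxicity risk.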

In the next data set the target is Kallikrein-1 (Homo sapiens, UniProt P06870). The data set is described as follows: Inhibition of human recombinant N-terminal His-tagged and enterokinase cleavage site-fused KLK1 (19 to 262 residues) expressed in baculovirus infected Sf9 insect cells using R110 labelled GSK3162232A as substrate measured at 30 secs interval for 5 mins by FLINT assay.
The target in a further data set is Prothrombin (Homo sapiens, UniProt P00734). Kind of data set: Inhibition of human recombinant C-terminal 10-His-tagged thrombin (M1 to E622 residues) expressed in mouse NS0 cells using BOC-VPR-AMC as substrate incubated for 40 mins by FLINT assay.
The nature of data set [3]: Genotoxicity in Salmonella typhimurium TA98 in absence of rat S9 fraction by mini-Ames test. In kind it is toxicity. To be noted: salmonella enterica subsp. enterica serovar typhimurium.
Data set [4] deals with T2, Suppressor of tumorigenicity 14 protein (Homo sapiens, UniProt Q9Y5Y6).
T2 sequence (Q9Y5Y6 whole entry): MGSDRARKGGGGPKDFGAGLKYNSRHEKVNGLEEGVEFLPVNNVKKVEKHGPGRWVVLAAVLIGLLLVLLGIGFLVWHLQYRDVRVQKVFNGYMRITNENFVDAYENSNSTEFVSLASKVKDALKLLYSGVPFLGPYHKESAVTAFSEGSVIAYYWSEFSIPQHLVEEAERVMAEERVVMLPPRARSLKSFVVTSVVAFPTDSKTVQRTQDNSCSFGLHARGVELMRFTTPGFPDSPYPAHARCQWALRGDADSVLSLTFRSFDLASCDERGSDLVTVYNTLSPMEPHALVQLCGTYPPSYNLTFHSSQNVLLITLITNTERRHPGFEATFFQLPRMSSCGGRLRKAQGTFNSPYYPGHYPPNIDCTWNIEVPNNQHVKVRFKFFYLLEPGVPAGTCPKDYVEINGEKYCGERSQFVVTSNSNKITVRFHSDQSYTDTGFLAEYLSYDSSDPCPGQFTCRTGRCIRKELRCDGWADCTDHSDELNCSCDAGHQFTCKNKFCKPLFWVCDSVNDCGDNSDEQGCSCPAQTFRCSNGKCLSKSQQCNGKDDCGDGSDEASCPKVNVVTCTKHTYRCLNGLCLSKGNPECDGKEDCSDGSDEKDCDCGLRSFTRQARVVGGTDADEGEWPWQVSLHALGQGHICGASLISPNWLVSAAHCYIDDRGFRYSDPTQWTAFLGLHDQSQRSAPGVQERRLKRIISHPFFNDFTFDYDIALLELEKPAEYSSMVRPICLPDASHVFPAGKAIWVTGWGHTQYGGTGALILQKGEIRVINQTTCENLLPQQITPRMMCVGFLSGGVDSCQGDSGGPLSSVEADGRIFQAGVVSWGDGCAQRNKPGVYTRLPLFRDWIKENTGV
Kind of data set: Inhibition of recombinant human N-terminal Met and 6-His-tagged matriptase (G596 to V855 residues) expressed in Escherichia coli using Boc-QAR-AMC as substrate incubated for 40 mins by FLINT assay.

A further data set concerns the target T3, Kallikrein-5 (Homo sapiens, UniProt Q9Y337).
T3 sequence (Q9Y337 whole entry): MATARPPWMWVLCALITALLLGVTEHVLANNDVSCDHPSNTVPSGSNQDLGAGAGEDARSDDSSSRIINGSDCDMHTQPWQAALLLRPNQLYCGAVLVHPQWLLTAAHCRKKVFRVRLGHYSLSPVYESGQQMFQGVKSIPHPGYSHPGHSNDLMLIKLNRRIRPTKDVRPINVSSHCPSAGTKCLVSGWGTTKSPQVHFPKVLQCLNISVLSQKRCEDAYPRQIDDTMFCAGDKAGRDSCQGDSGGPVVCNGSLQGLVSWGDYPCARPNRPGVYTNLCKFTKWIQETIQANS
Kind of data set: Inhibition of human recombinant 6His-Q-FLAG-tagged KLK5 expressed in baculovirus infected Sf9 insect cells using (Tos-Gly-Pro-Arg)2[R110].2TFA as substrate measured at 30 secs interval for 5 mins using 1 x 10'10M enzyme by FLINT assay.

The target in another data set is Plasma kallikrein (Homo sapiens, UniProt P03952). The data set is described as follows: Inhibition of human C-terminal 6-His-tagged KLKB1 (G20-A638 residues) expressed in mouse NS0 cells using PFR-AMC as substrate incubated for 40 mins by FLINT assay.
Data set [5] addresses Urokinase-type plasminogen activator (Homo sapiens, UniProt P00749). Kind of data set: Inhibition of recombinant human C-terminal 10-His-tagged urokinase (M1 to L431 residues) expressed in mouse NS0 cells using Z-GGR-AMC as substrate incubated for 40 mins by FLINT assay.
Data set [6] can be described thus: Genotoxicity in Salmonella typhimurium TA1535 in absence of rat S9 fraction by mini-Ames test. In kind it is toxicity. To be noted: salmonella enterica subsp. enterica serovar typhimurium.
A short description of data set [7]: Solubility of the compound in Britton-Robinson buffer at pH 6 measured after 12 hrs. The format is physicochemical. An outline of the steps:
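Solubility was measured in Britton-Robinson buffers spanning pH 2 to pH 8. Readings were taken after 12 h and 24 h and reported in mg/mL.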

Another data set addresses T4, Kallikrein-14 (Homo sapiens, UniProt Q9P0G3).
T4 sequence (Q9P0G3 whole entry): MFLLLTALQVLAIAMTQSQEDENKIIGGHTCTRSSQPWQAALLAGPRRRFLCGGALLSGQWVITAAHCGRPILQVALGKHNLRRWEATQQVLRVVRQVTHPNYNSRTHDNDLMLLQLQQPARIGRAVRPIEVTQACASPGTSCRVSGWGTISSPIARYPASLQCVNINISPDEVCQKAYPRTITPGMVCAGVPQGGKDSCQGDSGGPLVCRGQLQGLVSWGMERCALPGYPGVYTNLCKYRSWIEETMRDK
The data set is described as follows: Inhibition of recombinant human C-terminal 10-His-tagged KLK14 (Q19 to M248 residues) expressed in mouse NS0 cells using BOC-VPR-AMC as substrate incubated for 40 mins by FLINT assay.

The source made the active and inactive calls. The calls are words filed in the database; no cut-off is given here.

Plasma kallikrein, sequence (P03952 20-390 limits assumed): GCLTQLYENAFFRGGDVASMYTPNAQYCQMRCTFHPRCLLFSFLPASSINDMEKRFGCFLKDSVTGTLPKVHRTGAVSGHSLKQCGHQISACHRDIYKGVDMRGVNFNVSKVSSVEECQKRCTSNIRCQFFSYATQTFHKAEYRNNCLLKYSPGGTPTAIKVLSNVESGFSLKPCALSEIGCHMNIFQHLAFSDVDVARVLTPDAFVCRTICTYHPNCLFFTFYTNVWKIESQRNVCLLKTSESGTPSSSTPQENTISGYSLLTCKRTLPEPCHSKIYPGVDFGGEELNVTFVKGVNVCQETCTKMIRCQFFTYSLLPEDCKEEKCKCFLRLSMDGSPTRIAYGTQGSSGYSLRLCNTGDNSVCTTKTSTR
Plasma kallikrein, sequence (P03952 391-638 limits assumed): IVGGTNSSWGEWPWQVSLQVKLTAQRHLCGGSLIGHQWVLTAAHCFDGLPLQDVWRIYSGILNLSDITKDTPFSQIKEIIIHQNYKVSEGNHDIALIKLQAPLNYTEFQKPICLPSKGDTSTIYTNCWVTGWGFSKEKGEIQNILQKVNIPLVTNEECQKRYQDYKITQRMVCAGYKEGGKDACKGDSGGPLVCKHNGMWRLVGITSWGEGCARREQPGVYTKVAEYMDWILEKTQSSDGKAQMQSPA
Kallikrein-1, sequence (P06870 whole entry, the tested form may be a part): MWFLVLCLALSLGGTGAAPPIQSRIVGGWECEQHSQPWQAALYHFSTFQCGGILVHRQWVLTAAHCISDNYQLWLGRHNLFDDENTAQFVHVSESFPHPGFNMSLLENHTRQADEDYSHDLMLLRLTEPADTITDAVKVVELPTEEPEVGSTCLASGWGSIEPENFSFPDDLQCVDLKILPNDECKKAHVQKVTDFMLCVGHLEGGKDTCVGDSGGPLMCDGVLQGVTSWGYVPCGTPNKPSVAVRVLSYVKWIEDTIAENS

Turning to `Cl.N=C(N)c1ccc([C@H]2Cc3ccc(C(F)(F)F)cc3B(O)O2)cc1OCc1cccnc1`, in data set [1], the T1/2 is 1.17 h. Further, the half-inhibitory concentration (IC50) is 6.31 nM on Kallikrein-8; 251 nM on Kallikrein-1; 1260 nM on Prothrombin; 1260 nM in data set [4]; less than 0.316 nM on Kallikrein-5; 20 nM against Plasma kallikrein. Also, the 50% inhibitory concentration (IC50) in [5] is 7940 nM; at Kallikrein-14, 31.6 nM. Besides, the outcome in data set [2] was inactive. For the same compound, the Activity entry in data set [3] and in data set [6] was “Non-Toxic” throughout. In data set [7], this compound returned a solubility at 12 h of 3200 µg/mL.
